Assay results published in ChEMBL document CHEMBL4715918, “Syntheses and evaluation of acridone-naphthalimide derivatives for regulating oncogene PDGFR-β expression” (Bioorg Med Chem, 2021).
The source made the active and inactive calls. The calls are words filed in the database; no cut-off is given here.

Experiments:
[1] = system: Quadruplex DNA; test: Binding affinity to 5'-biotin-d [GCTGGGAGAAGGGGGGGCGGCGGGGCAGGGAGGGTGGACGC]-3' G4-quadruplex DNA (unknown origin) assessed as change in melting temperature at 10 uM by CD spectroscopy; format: nucleic-acid assay
How it was run: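 Oligomer 2 µM in Tris-HCl pH 7.4, annealed (95 °C for 5 min, slow cooling, 4 °C overnight). Ligand 10 µM. CD ellipticity followed at 263 nm over 25–95 °C; ΔTm taken against DNA alone.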

[2] = biological target: Quadruplex DNA; test: Binding affinity to FAM-labeled 5'-biotin-d [GCTGGGAGAAGGGGGGGCGGCGGGGCAGGGAGGGTGGACGC]-3' G4-quadruplex DNA (unknown origin) by microscale thermophoresis assay; format: nucleic-acid assay
How it was run: (§1)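 Microscale thermophoresis with DNA held constant at 1 µM. Compound serially diluted 3:4 from 10 µM over 12 points. Samples run in standard glass capillaries with LED and laser power both at 20%. KD derived by fitting.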

[3] = system: Quadruplex DNA; test: Binding affinity to 5'-FAM-GGGAGAAGGGGGGGCGGCGGGGCAGGGAGGGTGGAC-TAMRA-3' G4-quadruplex DNA (unknown origin) assessed as stabilization G4-quadruplex structure by measuring increase in I585/I518 ratio by FRET assay; format: nucleic-acid assay; settings: dose 2-10 equiv
How it was run: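 FRET probe dual-labelled FAM/TAMRA, annealed, 10 µM in 10 mM Tris-HCl pH 7.4 with 10 mM KCl; compound added in equal volume. Emission 500–700 nm recorded, corrected for compound signal in the same buffer; I585/I518 ratio compared.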

[4] = Binding affinity to 5'-biotin-d [GCGTCCACCCTCCCTGCCCCGCCGCCCCCCCITCTCCCAGC]-3' i-motif DNA (unknown origin) assessed as change in melting temperature at 10 uM by CD spectroscopy
How it was run: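 Oligomer 2 µM in BPES buffer pH 5.5, heated to 95 °C for 5 min, cooled slowly and held at 4 °C overnight. Ligand 10 µM. CD ellipticity followed at 288 nm from 25–95 °C (1 mm cuvette); Tm derived, ΔTm against DNA alone.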

[5] = Binding affinity to FAM-labeled 5'-biotin-d [GCGTCCACCCTCCCTGCCCCGCCGCCCCCCCITCTCCCAGC]-3' i-motif DNA (unknown origin) by microscale thermophoresis assay; how it was run: as §1
[6] = Binding affinity to 5'-FAM-GCGTCCACCCTCCCTGCCCCGCCGCCCCCCCTTCTCCCAGC-TAMRA-3' i-motif DNA (unknown origin) assessed as unfolding i-motif structure by measuring reduction in I585/I518 ratio at 2 to 10 equiv by FRET assay; settings: dose 2-10 equiv
How it was run: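 FRET probe dual-labelled FAM donor/TAMRA acceptor, annealed, 10 µM in 30 mM BPES buffer with 1 mM EDTA, 100 mM KCl; compound added in equal volume. Emission 500–700 nm recorded, corrected for compound signal in the same buffer; I585/I518 ratio compared. The i-motif forms at pH 6.2 and unfolds at pH 6.4.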

[7] = system: MCF7; test: Binding affinity to wild type PDGFRbeta promoter (unknown origin) in human MCF7 cells assessed as down regulation of PDGFRbeta mRNA expression at 1.25 to 20 uM after 12 hrs by RT-PCR analysis; format: cell-based; settings: dose 1.25-20 µM
[8] = Binding affinity to FAM-labeled 5'-biotin-d[TATAGCTATA-HEG-TATAGCTATA]- 3' duplex DNA (unknown origin) by microscale thermophoresis assay; how it was run: as §1

SMILES: C[n+]1ccc(-c2c3nc(c(-c4cc[n+](C)cc4)c4ccc([nH]4)c(-c4cc[n+](C)cc4)c4ccc([nH]4)c(-c4cc[n+](C)cc4)c4nc2C=C4)C=C3)cc1 [TMPYP4]
- ΔTm [1]: > 20 °C
- Kd [2]: 3.96 µM
- Activity [3]: Dose-dependent effect
- ΔTm [4]: 0.11 °C
- Kd [5]: 463 µM
- Activity [6]: inactive
- Activity [7]: Dose-dependent effect
- Kd [8]: 1310 µM
